CTSL1 counter: cathepsin L1 inhibition, PFM18AAP counter-screen | recombinant F. hepatica cathepsin L1, Z-Leu-Arg-MCA fluorescence | inhibition, % at 5.96 µM | 300,000 tested, 0.49% active;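 active = inhibition above the mean of all tested compounds plus 3 SD, set per screening campaign, cut at about 17% in these data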;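 also: 0% = plate median of test compound wells and 100% = 1 µM Z-Phe-Ala-diazomethylketone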
PKA-R1A activ: activators of PKA-R1A complex | PKA-R1A dissociation, Cy5-IP20 fluorescence polarization; scaled: DMSO 0%, 113 µM cGMP 100% | AID 504707 | 340,000 tested, 0.083% active | P00514+P68181 | activation, % at 11.4 µM;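 active = percent activation above the mean of all tested compounds plus 3 SD, cut at about 19% in these data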;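 also: higher means more PKAc released from R1A so a rise in polarization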
UCH37 DUB inh: inhibitors of human deubiquitinating enzyme UCH37. purified proteasome/UCH37, Ub-AMC cleavage fluorescence. 330,000 tested, 0.33% active. AID 588478. Q9Y5K5. inhibition, % (no concentration beside the values);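 active = mean inhibition over replicate wells above about 20%, limit read from the data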;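 also: 0% = compound-free wells with enzyme and 100% = wells lacking proteasome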
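assay system = human UCH37 enzyme supplied as purified proteasome complex | amount = proteasome at 0.15 nM in the dispensed enzyme solution | schedule = 30 min compound-proteasome preincubation then 25 min substrate reaction, room temperature | measured by = fluorescence, ex 355 nm, em 460 nm | benchmarks = no-proteasome wells (full inhibition) and compound-free wells (no inhibition)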
PKA-R2B act: PKA-R2B complex activation; P22694+P31323; PKA-R2B holoenzyme dissociation, Cy5-IP20 fluorescence polarization; R2B truncated from residue 108, S112A mutant; 0% DMSO only, 100% 113 µM cGMP; activation, % at 11.4 µM; 340,000 tested, 0.079% active;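 active = activation above a cutoff set at the mean over all compounds plus 3 SD, cut at about 18% in these data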;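 also: higher means more holoenzyme dissociation and a rise in polarization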
Target sequence (P31323 whole entry, looked up, other chains not shown, the tested form may be a part): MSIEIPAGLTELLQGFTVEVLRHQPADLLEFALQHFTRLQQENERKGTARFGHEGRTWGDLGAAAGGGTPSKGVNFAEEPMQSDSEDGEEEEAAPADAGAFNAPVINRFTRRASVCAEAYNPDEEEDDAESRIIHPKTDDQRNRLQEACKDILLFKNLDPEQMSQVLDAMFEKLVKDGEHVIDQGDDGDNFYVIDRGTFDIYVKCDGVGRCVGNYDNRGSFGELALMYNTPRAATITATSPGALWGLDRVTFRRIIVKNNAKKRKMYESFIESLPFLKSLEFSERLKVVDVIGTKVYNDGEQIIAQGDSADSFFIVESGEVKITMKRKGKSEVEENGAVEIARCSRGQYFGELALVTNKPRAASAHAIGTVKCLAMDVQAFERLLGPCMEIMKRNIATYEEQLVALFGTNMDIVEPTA
aDG glyco act: increases alpha dystroglycan glycosylation; Pro5-aDG cells, alpha-DG glycosylation AlphaScreen (IIH6); 0% Pro5, 100% B10-LARGE cell signal; activation, % at 10 µM; 360,000 tested, 0.22% active; AID 624168;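 active = activation of at least 8% versus controls, or a plate z-score of at least 8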;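 also: Pro5 are CHO cells carrying HIG-tagged alpha-DG that lacks glycosylation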
aDG glyco conf: confirmation of alpha dystroglycan glycosylation activators; activation, % at 10 µM (by protocol); Pro5-aDG cells, alpha-DG glycosylation, IIH6 AlphaLISA; scaled to LARGE-overexpressing B10 cells as 100%; shares compounds with aDG glyco act; 600 tested, 17% active;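 active = activation of at least 7% in one or more replicates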;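 also: cells exposed to compound for two days before detection; 0% = DMSO-treated Pro5 cells and 100% = DMSO-treated B10-LARGE cells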
Starred values were filed as active, the others as inactive. The list is not random: actives were taken first. Their share in the collection is about 0.94%.

COc1cccc(C=NNC(=O)C(=O)NN=Cc2cccc(OC)c2OC)c1OC was read as UCH37 DUB inh -29.
`CN1CCN(c2ccc(-c3cccc(NC(=O)COc4ccc(Cl)cc4)c3)nn2)CC1` gave CTSL1 counter 3, PKA-R1A activ 0, UCH37 DUB inh 9, PKA-R2B act 1 and aDG glyco act 1.
For CCOc1cccc(-c2cc(N3CCN(CCO)CC3)n3nccc3n2)c1 the results were aDG glyco act 6.0* and aDG glyco conf -1.
For CCON=C(C)c1c(O)cc(-c2ccccc2)n(-c2ccccc2)c1=O the results were UCH37 DUB inh 3.
CC(C)C[C@H](NC(=O)C1(c2ccccc2)CCN(C(=O)[C@H]2CSCN2C(=O)OC(C)(C)C)CC1)C(=O)O was read as CTSL1 counter 4, PKA-R1A activ 2, UCH37 DUB inh 1, PKA-R2B act 3 and aDG glyco act 0.
For COC(=O)NN=Cc1cn(CCOc2ccccc2)c2ccccc12 the results were UCH37 DUB inh 2.
Cc1cc(C)cc(N=Cc2[nH]c3ccc(Br)c(Cl)c3c2O)c1 was read as CTSL1 counter -3, PKA-R1A activ -3, UCH37 DUB inh 11, PKA-R2B act -3, aDG glyco act 5.9* and aDG glyco conf -1.
`CCOC(=O)N1CCN(C(=O)c2cc(COc3ccc4ncccc4c3)on2)CC1` gave CTSL1 counter -1, PKA-R1A activ -5, UCH37 DUB inh -3, PKA-R2B act -1, aDG glyco act 7.8* and aDG glyco conf 1.
`CN(C)c1nc2c(N)ncnc2n1C1OC(CO)C(O)C1O` (centres undefined) gave PKA-R1A activ -2, PKA-R2B act -11 and aDG glyco act 0.
Screening CC(=O)c1c(COC(=O)c2ccc(C)cc2)nc2ccccc2[n+]1[O-] returned CTSL1 counter -2, UCH37 DUB inh 6, aDG glyco act 2.8* and aDG glyco conf -1.
`CC(C)c1cc(-c2cc(-c3ccc(Cl)cc3)on2)nc(NC2CCCC2)n1` gave CTSL1 counter 1, PKA-R1A activ -3, UCH37 DUB inh -9, PKA-R2B act -13, aDG glyco act 5.7* and aDG glyco conf 1.
Screening CCOC(=O)c1ccccc1NC(=O)COC(=O)C1CC(=O)N(c2ccc3c(c2)OCCO3)C1 (centres undefined) returned CTSL1 counter -18, PKA-R1A activ 5, UCH37 DUB inh 3, PKA-R2B act 3 and aDG glyco act 0.
Screening Cc1ccc(OCCCCn2ccnc2C)c(C)c1 returned CTSL1 counter 0, PKA-R1A activ -3, UCH37 DUB inh 5, PKA-R2B act -6, aDG glyco act 3.0* and aDG glyco conf -1.
Screening O=C(c1cc(COc2ccc3ncccc3c2)on1)N1CCC[C@H]1CO returned CTSL1 counter 0, PKA-R1A activ -8, UCH37 DUB inh -2, PKA-R2B act 3, aDG glyco act 5.5* and aDG glyco conf 0.
CC1(C)[N+]([O-])=C2C(=NO)c3ccccc3C2=[N+]([O-])C1(C)C was read as UCH37 DUB inh 0.
For CC1(C)CC(=O)C(C=Nc2cccnc2N=CC2=C(O)CC(C)(C)CC2=O)=C(O)C1 the results were UCH37 DUB inh 2.
CC(=O)c1c(COC(=O)c2ccc(F)cc2)nc2ccccc2[n+]1[O-] was read as CTSL1 counter -3, UCH37 DUB inh 7 and aDG glyco act 0.
CCCCCOc1ccc(/C(C)=N/NC2=NCCN2)cc1 was read as CTSL1 counter 3, PKA-R1A activ -1, PKA-R2B act -2, aDG glyco act 1.6* and aDG glyco conf 8.6*.
Cc1cccc(COc2ccccc2C=NNc2ccc([N+](=O)[O-])cc2)c1 was read as UCH37 DUB inh -4.
CN(C)CCOc1cccc(Cl)c1 was read as CTSL1 counter -1, PKA-R1A activ 10, UCH37 DUB inh 2, PKA-R2B act 4 and aDG glyco act 0.
`CCn1c(N=Cc2ccc(OC)cc2O)nc2ccccc21` gave UCH37 DUB inh 0.
`COc1ccc(CC(=O)NCCc2ccc(S(N)(=O)=O)cc2)cc1` gave CTSL1 counter -1, PKA-R1A activ -4, UCH37 DUB inh 1, PKA-R2B act 2 and aDG glyco act 0.
CCc1ccccc1NC(=O)CSc1nc2ccccc2nc1N1CCOCC1 was read as CTSL1 counter -3, PKA-R1A activ -15, UCH37 DUB inh -6, PKA-R2B act 3, aDG glyco act 13* and aDG glyco conf -1.
`CNC(=O)N(O)C1N(N=Cc2ccccc2OC)C(=S)SC1(C)C` (centres undefined) gave UCH37 DUB inh 10.
`O=C(CNC(=O)c1cccc(F)c1)N/N=C/c1ccc([N+](=O)[O-])s1` gave CTSL1 counter -4, PKA-R1A activ 2, PKA-R2B act -7, aDG glyco act 11* and aDG glyco conf 3.
COc1ccc(-c2cc(-c3ccc(F)cc3)nc(N3CCN(C)CC3)n2)cc1 was read as CTSL1 counter 3, PKA-R1A activ -1, UCH37 DUB inh -22, PKA-R2B act 3, aDG glyco act 15* and aDG glyco conf 0.
COC(=O)COc1ccc(S(=O)(=O)Nc2ccc(C(N)=O)cc2)cc1Cl was read as CTSL1 counter -4, PKA-R1A activ 0, UCH37 DUB inh 1, PKA-R2B act -10, aDG glyco act 77* and aDG glyco conf -1.
C#Cc1cccc(NC(=O)CSc2nnc(-c3ccc(C(F)(F)F)cn3)o2)c1 was read as CTSL1 counter 4, PKA-R1A activ -9, UCH37 DUB inh 4, PKA-R2B act -2, aDG glyco act 3.5* and aDG glyco conf 0.
For Cc1ccc(CNC(=O)CCn2nc(-c3ccc(Cl)cc3)ccc2=O)cc1 the results were CTSL1 counter 3, PKA-R1A activ 4, UCH37 DUB inh 5, PKA-R2B act -7 and aDG glyco act 0.
For O=C(CSCc1cccc(Br)c1)NC1CC1 the results were CTSL1 counter -4, PKA-R1A activ 4, UCH37 DUB inh 1, PKA-R2B act 6, aDG glyco act 5.3* and aDG glyco conf 0.
Screening O=C(COC(=O)c1ccc([N+](=O)[O-])s1)NC(c1ccccc1)c1ccccc1 returned CTSL1 counter 6, PKA-R1A activ -4, UCH37 DUB inh 0, PKA-R2B act -7 and aDG glyco act 0.
`Cn1c(Br)nc2c1c(=O)n(Cc1ccccc1)c(=O)n2C` gave CTSL1 counter 5, PKA-R1A activ 2, UCH37 DUB inh 2, PKA-R2B act 8, aDG glyco act 2.4* and aDG glyco conf 1.
For Clc1ccc(-c2nc3c4ccccc4ccn3c2CC2CCCCC2)cc1 the results were aDG glyco act 22* and aDG glyco conf 3.
